Experimental data from ChEMBL document CHEMBL1128531 (J Med Chem, 1995).
Activity calls are given as the source filed them. No cut-off for these calls is given here.

Columns and labels:
[1] = target: T1, 5-hydroxytryptamine receptor 1A (Mus musculus, UniProt Q64264); experiment: Binding affinity against serotonergic 5-HT1a receptor
T1 sequence (Q64264 whole entry): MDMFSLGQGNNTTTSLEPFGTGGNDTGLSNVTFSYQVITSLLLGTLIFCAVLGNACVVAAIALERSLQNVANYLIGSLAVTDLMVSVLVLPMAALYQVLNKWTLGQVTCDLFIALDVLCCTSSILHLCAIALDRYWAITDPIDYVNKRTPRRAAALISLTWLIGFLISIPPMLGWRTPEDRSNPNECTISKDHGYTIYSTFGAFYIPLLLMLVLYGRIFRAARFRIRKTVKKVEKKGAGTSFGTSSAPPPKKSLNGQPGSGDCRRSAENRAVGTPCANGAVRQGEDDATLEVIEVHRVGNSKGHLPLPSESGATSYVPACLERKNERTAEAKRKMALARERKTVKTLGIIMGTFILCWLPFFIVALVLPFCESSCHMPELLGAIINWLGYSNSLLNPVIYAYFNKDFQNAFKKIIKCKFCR

[2] = target: T2, 5-hydroxytryptamine receptor 2C (Rattus norvegicus, UniProt P08909); experiment: Binding affinity against serotonergic 5-HT1c receptor
T2 sequence (P08909 whole entry): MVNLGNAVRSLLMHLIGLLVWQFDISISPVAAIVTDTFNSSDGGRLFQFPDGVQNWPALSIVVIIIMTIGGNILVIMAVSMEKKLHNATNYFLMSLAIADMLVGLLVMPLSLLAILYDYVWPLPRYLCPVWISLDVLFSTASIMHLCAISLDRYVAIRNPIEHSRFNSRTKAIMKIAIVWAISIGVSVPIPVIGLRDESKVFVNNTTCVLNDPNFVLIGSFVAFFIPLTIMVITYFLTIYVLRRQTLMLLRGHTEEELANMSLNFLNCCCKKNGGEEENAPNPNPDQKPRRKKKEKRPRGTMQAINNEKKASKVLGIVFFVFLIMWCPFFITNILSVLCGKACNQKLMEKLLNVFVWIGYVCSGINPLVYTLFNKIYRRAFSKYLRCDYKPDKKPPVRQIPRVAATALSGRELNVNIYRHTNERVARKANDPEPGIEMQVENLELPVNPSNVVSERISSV

[3] = target: 5-hydroxytryptamine receptor 2A (Bos taurus, UniProt Q75Z89); experiment: Binding affinity against serotonergic 5-HT2 receptor
[4] = target: Beta-1 adrenergic receptor (Homo sapiens, UniProt P08588); experiment: Binding affinity against Beta-1 adrenergic receptor
[5] = target: Beta-2 adrenergic receptor (Homo sapiens, UniProt P07550); experiment: Binding affinity against Beta-2 adrenergic receptor
Rattus norvegicus = experiment: Ability to produce robust rotation in the lesioned rat after subcutaneous administration; assay type: functional; details: sc
D(2) dopamine receptor [6] = target: T3, D(2) dopamine receptor (Homo sapiens, UniProt P14416); experiment: Intrinsic activity relative to dopamine for human Dopamine receptor D2 at 10 uM
Summary of the method: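 Adenylate cyclase functional assay in LTK cells transfected with the human D2 receptor. […] Values are mean ± SEM over the stated number of experiments.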

D(1A) dopamine receptor [7] = target: T4, D(1A) dopamine receptor (Homo sapiens, UniProt P21728); experiment: Adenylate cyclase assay carried out in LTK cells transfected with human Dopamine receptor D1; assay type: cell-based
D(2) dopamine receptor [8] = target: T3, D(2) dopamine receptor; experiment: Adenylate cyclase assay carried out in LTK cells transfected with human Dopamine receptor D2; assay type: cell-based
D(1A) dopamine receptor [9] = target: T4, D(1A) dopamine receptor; experiment: Binding affinity against cloned human Dopamine receptor D1 using [125I]-SCH 23982 as radioligand transfected in HEK cells; assay type: cell-based, HEK293
D(2) dopamine receptor [10] = target: T3, D(2) dopamine receptor; experiment: Binding affinity against cloned human Dopamine receptor D2 using [3H]spiperone as radioligand transfected in LTK cells
D(2) dopamine receptor [11] = target: T3, D(2) dopamine receptor

T4 sequence (P21728 whole entry): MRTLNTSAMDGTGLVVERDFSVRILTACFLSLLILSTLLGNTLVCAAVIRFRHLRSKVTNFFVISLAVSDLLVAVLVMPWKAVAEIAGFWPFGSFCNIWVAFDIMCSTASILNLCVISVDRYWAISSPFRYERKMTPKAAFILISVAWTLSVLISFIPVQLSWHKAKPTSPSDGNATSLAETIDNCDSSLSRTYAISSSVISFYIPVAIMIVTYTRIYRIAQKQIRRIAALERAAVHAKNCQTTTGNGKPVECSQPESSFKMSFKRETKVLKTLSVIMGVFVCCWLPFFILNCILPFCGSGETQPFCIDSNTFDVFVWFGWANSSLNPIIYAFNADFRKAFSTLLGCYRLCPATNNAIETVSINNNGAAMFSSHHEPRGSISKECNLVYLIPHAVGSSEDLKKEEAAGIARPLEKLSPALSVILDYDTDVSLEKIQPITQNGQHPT
T3 sequence (P14416 whole entry): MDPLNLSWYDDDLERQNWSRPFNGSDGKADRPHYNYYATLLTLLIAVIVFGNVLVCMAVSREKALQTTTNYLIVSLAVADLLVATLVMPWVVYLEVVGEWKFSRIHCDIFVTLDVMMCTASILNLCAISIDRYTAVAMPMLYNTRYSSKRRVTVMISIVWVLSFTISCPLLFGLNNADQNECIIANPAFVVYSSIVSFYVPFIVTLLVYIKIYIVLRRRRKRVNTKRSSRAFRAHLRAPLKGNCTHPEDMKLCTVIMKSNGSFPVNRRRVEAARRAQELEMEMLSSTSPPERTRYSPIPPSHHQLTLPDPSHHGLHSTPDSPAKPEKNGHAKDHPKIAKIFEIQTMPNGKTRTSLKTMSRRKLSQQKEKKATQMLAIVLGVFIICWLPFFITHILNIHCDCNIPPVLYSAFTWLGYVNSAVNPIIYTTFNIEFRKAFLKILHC
Beta-1 adrenergic receptor, sequence (P08588 whole entry): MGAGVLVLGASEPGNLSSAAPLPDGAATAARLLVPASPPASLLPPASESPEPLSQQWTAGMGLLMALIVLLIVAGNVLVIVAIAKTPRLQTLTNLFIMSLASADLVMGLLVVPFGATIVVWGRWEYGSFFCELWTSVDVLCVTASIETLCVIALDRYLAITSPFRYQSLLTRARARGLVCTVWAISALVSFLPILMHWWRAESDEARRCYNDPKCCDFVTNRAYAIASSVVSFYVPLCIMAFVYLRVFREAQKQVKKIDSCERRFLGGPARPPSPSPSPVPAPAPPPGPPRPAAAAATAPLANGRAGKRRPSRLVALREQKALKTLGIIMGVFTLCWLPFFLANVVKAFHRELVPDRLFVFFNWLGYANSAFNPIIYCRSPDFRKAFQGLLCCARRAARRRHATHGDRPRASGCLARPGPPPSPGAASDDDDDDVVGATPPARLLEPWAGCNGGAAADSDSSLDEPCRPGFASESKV
5-hydroxytryptamine receptor 2A, sequence (Q75Z89 whole entry): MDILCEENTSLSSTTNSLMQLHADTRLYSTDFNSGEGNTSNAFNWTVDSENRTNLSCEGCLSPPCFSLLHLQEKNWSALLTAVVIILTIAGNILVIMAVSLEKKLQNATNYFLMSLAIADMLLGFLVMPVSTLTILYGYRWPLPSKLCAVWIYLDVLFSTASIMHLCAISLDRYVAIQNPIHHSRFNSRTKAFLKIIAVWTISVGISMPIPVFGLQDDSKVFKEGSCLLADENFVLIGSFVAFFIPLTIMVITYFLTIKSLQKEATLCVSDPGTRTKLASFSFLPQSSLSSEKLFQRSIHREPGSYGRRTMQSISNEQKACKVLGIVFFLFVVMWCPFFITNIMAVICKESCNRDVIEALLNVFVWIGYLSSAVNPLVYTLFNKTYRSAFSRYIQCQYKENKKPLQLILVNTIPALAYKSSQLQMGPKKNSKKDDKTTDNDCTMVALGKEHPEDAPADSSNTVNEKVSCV
Beta-2 adrenergic receptor, sequence (P07550 whole entry): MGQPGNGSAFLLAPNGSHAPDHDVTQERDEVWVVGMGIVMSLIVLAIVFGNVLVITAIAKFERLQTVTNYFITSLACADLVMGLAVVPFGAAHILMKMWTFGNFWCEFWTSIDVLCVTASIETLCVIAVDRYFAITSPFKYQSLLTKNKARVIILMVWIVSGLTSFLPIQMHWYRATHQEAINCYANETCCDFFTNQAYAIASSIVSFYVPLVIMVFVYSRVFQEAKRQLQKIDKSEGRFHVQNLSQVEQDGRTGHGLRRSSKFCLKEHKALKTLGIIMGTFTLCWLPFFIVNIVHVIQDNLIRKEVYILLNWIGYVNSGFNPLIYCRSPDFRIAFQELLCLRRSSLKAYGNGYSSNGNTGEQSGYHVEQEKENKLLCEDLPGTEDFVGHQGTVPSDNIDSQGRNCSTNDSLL

SMILES | ED50 (Rattus norvegicus) [µmol/kg] | IA (D(2) dopamine receptor [6]) [%] | EC50 (D(1A) dopamine receptor [7]) [nM] | EC50 (D(2) dopamine receptor [8]) [nM] | Ki (D(1A) dopamine receptor [9]) [nM] | Ki (D(2) dopamine receptor [10]) [nM] | further results
Oc1cc2c(cc1O)[C@H]1c3ccccc3CN[C@@H]1CC2 [DIHYDREXIDINE] | 0.04 | – | – | – | – | – | Ki [1]: > 3000 nM; Ki [2]: 2400 nM; Ki [3]: > 3000 nM; Ki [4]: 1500 nM; Ki [5]: 1200 nM
CCCc1cc2c(s1)CN[C@H]1CCc3cc(O)c(O)cc3[C@H]21 | – | 3 | 1700 | > 10000 | 3050 | 4020 | –
CCCc1cc2c(s1)CN[C@@H]1CCc3cc(O)c(O)cc3[C@@H]21 [A-86929] | – | – | 9 | 3900 | 49 | 710 | –
Oc1cc2c(cc1O)[C@@H](c1ccccc1)CNCC2 [(R)-SKF-38393] | 0.02 | – | – | – | – | – | IA (D(2) dopamine receptor [11]): inactive
NC[C@@H]1O[C@H](C23CC4CC(CC(C4)C2)C3)Cc2c1ccc(O)c2O | – | 18 | – | > 4000 | – | 1550 | –
